Experimental data: ChEMBL document CHEMBL2057137, “Lead optimization studies on FimH antagonists: discovery of potent and orally bioavailable ortho-substituted biphenyl mannosides” (J Med Chem, 2012); call rule not given here

Key:
[1] = Binding affinity to biotinylated Escherichia coli FimH-lectin domain after 30 mins by biolayer interferometry method
In short: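 FimH lectin domain biotinylated 1:1, loaded at 50μg/ml in HBS (20mM HEPES pH 7.5, 150mM NaCl) onto streptavidin tips, biocytin-blocked. Compound applied as 7 twofold dilutions in HBS for 10 min association, then 30 min dissociation, 30°C with shaking. Referenced to biocytin-blocked pins for drift and nonspecific binding. Kd from global kinetic fitting.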

[2] = tested on: Escherichia coli; experiment: Binding affinity to […] Escherichia coli FimH-lectine domain assessed as melting temperature at 100 uM by differential scanning fluorometric assay
In short: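 Untagged FimH lectin domain (residues 1–158 of UPEC J96 FimH), 5 µg in a 50 µl reaction of HBS (20mM HEPES pH 7.5, 150mM NaCl). Compound at 100µM final, diluted from DMSO stocks, with SYPRO Orange at 5X final. Controls were FimH alone plus 0.2% DMSO. Melt curve ran from 20–90°C in 0.5 °C steps of 15 s each, with fluorescence read on the HEX channel.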

[3] = tested on: Escherichia coli; experiment: Inhibition of Escherichia coli FimH-mediated hemagglutinination of human red blood cells assessed as drug level required for > 90% inhibition of hemagglutinination after 30 mins by hemagglutinination inhibition assay
[4] = tested on: Escherichia coli; experiment: Antibacterial activity against Escherichia coli K-12 ATCC 25404 assessed as inhibition of biofilm formation after 2 hrs by confocal laser microscopic analysis; assay type: functional, organism-based; details: for IC50: Escherichia coli, K-12 ATCC 25404, 2 h
[5] = Effective permeability of the compound by PAMPA assay; assay type: ADME; set-up: unit not given here
[6] = tested on: Mus musculus; experiment: Stability in mouse urinary tract infection model assessed as hydrolysis of glycosidic bond at 10 to 200 mg/kg, po; assay type: ADME, organism-based, Urine; set-up: dose 10-200 mg/kg, route oral; details: in vivo
In short: (§1)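 Oral dosing in mice. Urine and plasma compound levels quantified by LC-MS/MS in selected reaction monitoring mode. The phenolic biphenyl hydrolysis product (R group) in urine was monitored at transition 285/254.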

[7] = Drug metabolism in mouse urine assessed as formation of phenolic biphenyl metabolite at 10 to 200 mg/kg, po; assay type: ADME, organism-based; set-up: dose 10-200 mg/kg, route oral; details: in vivo; in short: as §1
[8] = Drug level in mouse urine at 100 mg/kg, po measured after 6 hrs; assay type: ADME, organism-based; set-up: dose 100 mg/kg, route oral; details: read-out: Drug uptake; in short: as §1
[9] = Plasma concentration in mouse at 100 mg/kg, po measured after 6 hrs; assay type: ADME, organism-based; set-up: dose 100 mg/kg, route oral; in short: as §1
[10] = tested on: Mus musculus; experiment: Ratio of drug uptake in mouse urine to plasma at 50 mg/kg, po measured after 6 hrs; details: in vivo
[11] = Drug level in mouse urine at 50 mg/kg, po measured after 6 hrs; assay type: ADME, organism-based; set-up: dose 50 mg/kg, route oral; details: read-out: Drug uptake
In short: (§2)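 Oral dosing in mice at 50 mg/kg. Plasma and urine sampled at 30 min and 1, 2, 3, 4, 6 h after dosing. Compound quantified by LC-MS/MS in selected reaction monitoring mode.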

[12] = Plasma concentration in mouse at 50 mg/kg, po measured after 6 hrs; assay type: ADME, organism-based; set-up: dose 50 mg/kg, route oral; in short: as §2

Question: Which results are given for `COC(=O)c1cc(O[C@H]2O[C@H](CO)[C@@H](O)[C@H](O)[C@@H]2O)cc(C(=O)OC)c1`?
Answer: Kd [1]: 3.45 nM; Tm [2]: 73.2 °C

Question: For `COC(=O)c1csc(-c2ccc(O[C@H]3O[C@H](CO)[C@@H](O)[C@H](O)[C@@H]3O)cc2)c1`, which EC>90 [3] is on record?
Answer: 2 µM

Question: For `NCCNC(=O)c1cccc(-c2ccc(O[C@H]3O[C@H](CO)[C@@H](O)[C@H](O)[C@@H]3O)cc2)c1`, which EC>90 [3] is on record?
Answer: 3 µM

Question: Which Tm [2] does the source give for `COC(=O)c1cccc(O[C@H]2O[C@H](CO)[C@@H](O)[C@H](O)[C@@H]2O)c1` here?
Answer: 70.8 °C

Question: For `O=c1[nH]ccc2ccc(-c3ccc(O[C@H]4O[C@H](CO)[C@@H](O)[C@H](O)[C@@H]4O)cc3)cc12`, which EC>90 [3] is on record?
Answer: 0.1 µM

Question: For `O=C(Nc1ccncc1)c1cccc(-c2ccc(O[C@H]3O[C@H](CO)[C@@H](O)[C@H](O)[C@@H]3O)cc2)c1`, which EC>90 [3] is on record?
Answer: 0.25 µM

Question: Which results are given for `OC[C@H]1O[C@H](Oc2ccccc2)[C@@H](O)[C@@H](O)[C@@H]1O`?
Answer: EC>90 [3]: 30 µM; Tm [2]: 68.9 °C

Question: For `O=C(c1cccc(-c2ccc(O[C@H]3O[C@H](CO)[C@@H](O)[C@H](O)[C@@H]3O)cc2)c1)N1CCNCC1`, which EC>90 [3] is on record?
Answer: 4 µM

Question: Which IC50 [4] does the source give for `COC(=O)c1cccc(-c2ccc(O[C@H]3O[C@H](CO)[C@@H](O)[C@H](O)[C@@H]3O)c(C)c2)c1` here?
Answer: 330 nM

Question: And the EC>90 [3]?
Answer: 0.12 µM

Question: Which results are given for `OC[C@H]1O[C@H](Oc2ccc(-c3cccc(C(F)(F)F)c3)cc2)[C@@H](O)[C@@H](O)[C@@H]1O`?
Answer: Kd [1]: 1.56 nM; Tm [2]: 68.3 °C

Question: For `COC(=O)c1cccc(-c2ccc(O[C@H]3O[C@H](CO)[C@@H](O)[C@H](O)[C@@H]3O)c(F)c2)c1`, which EC>90 [3] is on record?
Answer: 0.75 µM

Question: Which results are given for `OCc1cccc(-c2ccc(O[C@H]3O[C@H](CO)[C@@H](O)[C@H](O)[C@@H]3O)cc2)c1`?
Answer: Kd [1]: 2.61 nM; Tm [2]: 71.2 °C

Question: Which results are given for `CNC(=O)c1cc(C(=O)NC)cc(-c2ccc(O[C@H]3O[C@H](CO)[C@@H](O)[C@H](O)[C@@H]3O)cc2)c1`?
Answer: log Pe [5]: -4.51; Kd [1]: 0.14 nM; MED [4]: 0.74 µM; IC50 [4]: 740 nM; Tm [2]: 74.4 °C; Stability [6]: Unstable; Drug metabolism [7]: Active; concentration at 6 h [8]: 4850 nM; concentration at 6 h [9]: 10 nM; Ratio [10]: 10

Question: With `O=C(O)c1cc(C(=O)O)cc(-c2ccc(O[C@H]3O[C@H](CO)[C@@H](O)[C@H](O)[C@@H]3O)cc2)c1` as the compound, how does the Kd [1] read?
Answer: 14.5 nM

Question: And the Tm [2]?
Answer: 72.4 °C

Question: Which “log Pe” value [5] does the source give for `COC(=O)c1cccc(-c2ccc(O[C@H]3O[C@H](CO)[C@@H](O)[C@H](O)[C@@H]3O)c(Cl)c2)c1` here?
Answer: -4.29

Question: What about the IC50 [4] of the same compound?
Answer: 260 nM

Question: What about the EC>90 [3] of the same compound?
Answer: 0.03 µM

Question: Which “log Pe” value [5] does the source give for `CNC(=O)c1cc(C(=O)NC)cc(-c2ccc(O[C@H]3O[C@H](CO)[C@@H](O)[C@H](O)[C@@H]3O)c(C)c2)c1` here?
Answer: -8.46

Question: And the IC50 [4]?
Answer: 73 nM

Question: And the EC>90 [3]?
Answer: 0.016 µM

Question: What about the Tm [2] of the same compound?
Answer: 75.8 °C

Question: And the Ratio [10]?
Answer: 10

Question: Which Kd [1] does the source give for `OC[C@H]1O[C@H](OCc2ccccc2)[C@@H](O)[C@@H](O)[C@@H]1O` here?
Answer: 43.7 nM

Question: Which EC>90 [3] does the source give for `COC(=O)c1ccc(-c2ccc(O[C@H]3O[C@H](CO)[C@@H](O)[C@H](O)[C@@H]3O)cc2)s1` here?
Answer: 1 µM

Question: Which Kd [1] does the source give for `OC[C@H]1O[C@H](Oc2ccc(-c3ccccc3)cc2)[C@@H](O)[C@@H](O)[C@@H]1O` here?
Answer: 3 nM

Question: And the Tm [2]?
Answer: 71.2 °C

Question: Which EC>90 [3] does the source give for `NC(=O)Nc1csc(-c2ccc(O[C@H]3O[C@H](CO)[C@@H](O)[C@H](O)[C@@H]3O)cc2)c1` here?
Answer: 1 µM

Question: For `OC[C@H]1O[C@H](Oc2ccc(-c3ccc4ncncc4c3)cc2)[C@@H](O)[C@@H](O)[C@@H]1O`, which EC>90 [3] is on record?
Answer: 0.38 µM

Question: With `COc1ccccc1-c1ccc(O[C@H]2O[C@H](CO)[C@@H](O)[C@H](O)[C@@H]2O)cc1` as the compound, how does the Tm [2] read?
Answer: 70.7 °C

Question: With `CNC(=O)c1cccc(-c2ccc(O[C@H]3O[C@H](CO)[C@@H](O)[C@H](O)[C@@H]3O)cc2)c1` as the compound, how does the IC50 [4] read?
Answer: 1350 nM

Question: What about the EC>90 [3] of the same compound?
Answer: 0.5 µM

Question: And the Tm [2]?
Answer: 73.4 °C

Question: Which “log Pe” value [5] does the source give for `CNC(=O)c1cccc(-c2ccc(O[C@H]3O[C@H](CO)[C@@H](O)[C@H](O)[C@@H]3O)c(C)c2)c1` here?
Answer: -3.89

Question: And the IC50 [4]?
Answer: 160 nM

Question: And the EC>90 [3]?
Answer: 0.06 µM

Question: And the Tm [2]?
Answer: 74.5 °C

Question: What about the concentration at 6 h [11] of the same compound?
Answer: 4370 nM

Question: What about the concentration at 6 h [12] of the same compound?
Answer: 100 nM

Question: And the Ratio [10]?
Answer: 10
